The nature of test [1]: Antioxidant activity against copper-induced LDL-oxidation assessed as length of lag phase of oxidative procedure of LDL at 0.1 to 10 uM measured every 10 mins for 8 hrs by spectrophotometry relative to 5 uM of copper. It counts as functional. The method, boiled down:
(§1)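 Copper oxidation of LDL: LDL isolated by NaBr density ultracentrifugation (1.019–1.063 g/mL) and dialysed in 0.01 M PBS pH 7.4 under N2 at 4 °C. 20 µL of 16.6 µM CuSO4 is added to 160 µL LDL (125 µg protein/mL) with compound (0.1–10 µM) or PBS at 30 °C. A234 is read every 10 min for 8 h. R is the compound lag phase divided by the control lag phase.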

A short description of test [2]: Antioxidant activity against copper-induced LDL-oxidation assessed as length of lag phase of oxidative procedure of LDL at 0.1 to 10 uM measured every 10 mins for 8 hrs by spectrophotometry relative to 1 uM of copper. The format is functional. Put shortly:
as §1

A short description of test [3]: Antioxidant activity against CuSO4-induced LDL-oxidation assessed as increase in lag phase of conjugated diene formation by 1.5 times measured every 10 mins for 8 hrs by spectrophotometry analysis.
Test [4] in a line: Antioxidant activity in BAEC assessed as protection against air-oxidized LDL-induced cell death at 10 uM pretreated for 24 hrs before air-oxidized LDL challenge measured after 16 hrs by lactate dehydrogenase release assay (reference value: 22.76 +/- 1.53 %). The format is functional, Bos taurus.
Test [5] is described as follows: Antioxidant activity against APPH-induced LDL-oxidation assessed as length of lag phase of oxidative procedure of LDL at 0.1 to 10 uM measured every 10 mins for 8 hrs by spectrophotometry relative to 1 uM of APPH. It counts as functional. Put shortly:
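AAPH oxidation of LDL: LDL isolated by NaBr density ultracentrifugation (1.019–1.063 g/mL) and dialysed in 0.01 M PBS pH 7.4 under N2 at 4 °C. 160 µL LDL (125 µg protein/mL) is mixed with 20 µL of 2 mM AAPH and compound (0.1–10 µM) at 30 °C. Conjugated dienes are read at 234 nm every 10 min for 8 h. R is the lag phase with compound divided by the control lag phase.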

With `CCCCCN1CCc2c([nH]c3ccc(CC)cc23)C1c1cccc(OC)c1` (stereo not drawn), the Activity in test [1] is 1.2. The Ratio in test [2] is 1. The ED50 in test [3] was 9 µM.
Regarding `CCc1ccc2[nH]c3c(c2c1)CCNC3c1cc(C(C)(C)C)c(O)c(C(C)(C)C)c1` (stereo not drawn), the Activity in test [4] was 13.26%; in test [1], greater than 5; in test [5], 2.7. Further, the Ratio in test [2] was found to be 2.8. For the same compound, the ED50 in test [3] is less than 0.1 µM.
Consider `CCc1ccc2[nH]c3c(c2c1)CCNC3c1ccc(OC)c(OC)c1` (stereo not drawn), for which the Activity in test [1] stood at 1.1. Further, the Ratio in test [2] came to 1. Besides, in test [3], the ED50 turned out to be 10 µM.
Turning to `CCCN1CCc2c([nH]c3ccc(CC)cc23)C1c1cc(C(C)(C)C)c(O)c(C(C)(C)C)c1` (stereo not drawn), the Activity was 13.21% in test [4], greater than 5 in test [1] and 2.6 in test [5]. For the same compound, the Ratio in test [2] is 2.7. In test [3], the ED50 is less than 0.1 µM.
In the case of `CCCN1CCc2c([nH]c3ccc(CC)cc23)C1c1cccc(OC)c1` (stereo not drawn), the Activity stood at 15.32% in test [4] and 1.6 in test [1]. Further, in test [2], the Ratio amounted to 1.2. For the same compound, the ED50 in test [3] worked out at 4 µM.
As to `CCc1ccc2[nH]c3c(c2c1)CCNC3c1ccc2c(c1)OCCO2` (stereo not drawn), the Activity in test [1] stood at 1.1. Further, in test [2], the Ratio was found to be 1. Further, the ED50 in test [3] turned out to be 10 µM.
For the compound `CCc1ccc2[nH]c3c(c2c1)CCNC3c1ccc(OCc2ccccc2)c(OCc2ccccc2)c1` (stereo not drawn), the Activity in test [1] was 1.4; in test [5], 1. In test [2], the Ratio was found to be 1. Besides, in test [3], the ED50 worked out at 7 µM.
On to `CCC(=O)N1CCc2c([nH]c3ccc(CC)cc23)C1c1cccc(OC)c1` (stereo not drawn), for which the Activity in test [1] came to 1.2. In addition, in test [2], the Ratio amounted to 1. In addition, the ED50 in test [3] amounted to 9 µM.
For `CCCN1CCc2c([nH]c3ccc(CC)cc23)C1c1ccccc1OC` (stereo not drawn) the same measures were 1.6, 1 and 4 µM.
For `CCCN1CCc2c([nH]c3ccc(CC)cc23)C1c1ccc(OC)c(OC)c1` (stereo not drawn) the same measures were 1.8, 1.1 and 2 µM.
Regarding `CCCN1CCc2c([nH]c3ccc(CC)cc23)C1c1ccc(O)c(O)c1` (stereo not drawn), the Activity in test [4] is 13.19%; in test [1], greater than 5; in test [5], 2.7. Moreover, the Ratio in test [2] stood at 2.7. Further, the ED50 in test [3] is less than 0.1 µM.
Turning to `CCCN1CCc2c([nH]c3ccc(O)cc23)C1c1cccc(OC)c1` (stereo not drawn), the Activity in test [4] stood at 14.02%; in test [1] it was 3.2; in test [5], 2.1. Further, the Ratio in test [2] is 1.9. Besides, the ED50 in test [3] was found to be 0.2 µM.
Regarding `CCCCCCCCCN1CCc2c([nH]c3ccc(CC)cc23)C1c1cccc(OC)c1` (stereo not drawn), in test [1], the Activity amounted to 1.2. The Ratio in test [2] was 1. For the same compound, the ED50 in test [3] worked out at 9 µM.
Take `CCc1ccc2[nH]c3c(c2c1)CCN(C(=O)OCc1ccccc1)C3c1ccc(OCc2ccccc2)c(OCc2ccccc2)c1` (stereo not drawn): in test [1], the Activity was 1.3. Besides, the Ratio in test [2] turned out to be 1.1. Further, in test [3], the ED50 was 8 µM.
In the case of `CCCN1CCc2c([nH]c3ccc(OCc4ccccc4)cc23)C1c1cccc(OC)c1` (stereo not drawn), the Activity in test [4] stood at 13.22%; in test [1] it was 4.4; in test [5] it was 2.4. The Ratio in test [2] worked out at 2.4. The ED50 in test [3] worked out at 0.1 µM.
In the case of `CCc1ccc2[nH]c3c(c2c1)CCNC3c1ccc(OC)cc1` (stereo not drawn), the Activity in test [1] is 1.2. In test [2], the Ratio stood at 1. In test [3], the ED50 turned out to be 9 µM.
As to `CCCN1CCc2c([nH]c3ccc(CC)cc23)C1c1cccc(OCc2ccccc2)c1` (stereo not drawn), the Activity is 13.42% in test [4], 4.2 in test [1] and 2.3 in test [5]. The Ratio in test [2] was found to be 2.2. For the same compound, the ED50 in test [3] amounted to 0.1 µM.
Take `CCCN1CCc2c([nH]c3ccc(CC)cc23)C1c1ccc2c(c1)OCCO2` (stereo not drawn): the Activity in test [1] stood at 1.2. Besides, the Ratio in test [2] is 1. Besides, the ED50 in test [3] worked out at 9 µM.
For `CCc1ccc2[nH]c3c(c2c1)CCN(C)C3c1cccc(OC)c1` (stereo not drawn), in test [1], the Activity amounted to 1.9. In addition, the Ratio in test [2] is 1. Besides, the ED50 in test [3] worked out at 1 µM.
For `CCc1ccc2[nH]c3c(c2c1)CCN(C(=O)OCc1ccccc1)C3c1cccc(OCc2ccccc2)c1` (stereo not drawn) the same measures were 1, 1 and 10 µM.
With `CCc1ccc2[nH]c3c(c2c1)CCNC3c1cc(OC)c(OC)c(OC)c1` (stereo not drawn), in test [1], the Activity was 1.1. For the same compound, the Ratio in test [2] stood at 1. For the same compound, the ED50 in test [3] was 10 µM.
`CCCN1CCc2c([nH]c3ccc(CC)cc23)C1c1cccc(O)c1` (stereo not drawn): the Activity in test [4] is 13.2%; in test [1], greater than 5; in test [5], 2.7. Further, in test [2], the Ratio is 2.8. Moreover, the ED50 in test [3] was less than 0.1 µM.
For `CCc1ccc2[nH]c3c(c2c1)CCNC3c1cccc(O)c1` (stereo not drawn) the same measures were 13.31%, greater than 5, 2.6, 2.7 and less than 0.1 µM.
Taken in the same sequence, the figures for `CCc1ccc2[nH]c3c(c2c1)CCNC3c1ccc(O)c(O)c1` (stereo not drawn) were 13.3%, greater than 5, 2.6, 2.8 and less than 0.1 µM.
As for `CCCN1CCc2c([nH]c3ccc(CC)cc23)C1c1ccc(OC)cc1` (stereo not drawn), in test [1], the Activity stood at 1.7. Besides, in test [2], the Ratio worked out at 1. Besides, in test [3], the ED50 came to 3 µM.
Turning to `CCc1ccc2[nH]c3c(c2c1)CCNC3c1cccc(OCc2ccccc2)c1` (stereo not drawn), the results for the Activity in test [4], in test [1] and in test [5] were 13.29%, 1.4 and 1, respectively. In addition, in test [2], the Ratio stood at 1. The ED50 in test [3] was found to be 7 µM.
In the case of `CCCN1CCc2c([nH]c3ccc(CC)cc23)C1c1cc(OC)c(OC)c(OC)c1` (stereo not drawn), the Activity in test [1] is 1.8. Moreover, the Ratio in test [2] is 1.2. Also, in test [3], the ED50 was determined as 2 µM.
Taken in the same sequence, the figures for `CCCN1CCc2c([nH]c3ccc(CC)cc23)C1c1ccc(OCc2ccccc2)c(OCc2ccccc2)c1` (stereo not drawn) were 1.8, 1.3 and 3 µM.
In the case of `CCc1ccc2[nH]c3c(c2c1)CCNC3c1ccccc1OC` (stereo not drawn), in test [1], the Activity was 1.4. In test [2], the Ratio is 1.2. For the same compound, in test [3], the ED50 was determined as 7 µM.
For `CCc1ccc2[nH]c3c(c2c1)CCNC3c1cccc(OC)c1` (stereo not drawn) the same measures were 1.2, 1.1 and 9 µM.
Taken in the same sequence, the figures for `COc1cccc(C2NCCc3c2[nH]c2ccc(OCc4ccccc4)cc32)c1` (stereo not drawn) were 1.5, 1.1 and 5 µM.
Taken in the same sequence, the figures for `CCc1ccc2[nH]c3c(c2c1)CCNC3c1ccc(OC)c(OC)c1OC` (stereo not drawn) were 1.2, 1 and 9 µM.
